Reference: ChEMBL document CHEMBL1131320, “Role of the C(6)-hydroxy group in bicyclomycin: synthesis, structure, and chemical, biochemical, and biological properties” (1998)
≈ marks a conversion by molar mass, not a printed value.

Assays:
[1] = tested on: Escherichia coli; test: The compound was tested for the % inhibition of transcription termination (TT) activity in Escherichia coli-rho at 100 uM; assay type: functional
In short: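 Rho-dependent transcription termination (Platt method), at pH 7.9 with [α-³²P]UTP label and purified E. coli rho. Percent termination is read at 100 µM.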

[2] = tested on: Escherichia coli; test: The compound was tested for the concentration to inhibit 50% of transcription termination activity in Escherichia coli-rho and is expressed in I50.; assay type: functional
In short: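 Rho-dependent transcription termination following Platt and co-workers, at pH 7.9 with [α-³²P]UTP and rho purified from E. coli AR120/p39-AS. I50 is the average 50% inhibition concentration from duplicate tests.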

[3] = tested on: Escherichia coli; test: The compound was tested for minimum inhibitory concentration (MIC) against Escherichia coli W3350 cells; assay type: functional
In short: (§1)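 Filter-disk assay; MIC taken as the average minimum inhibitory concentration from duplicate tests.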

[4] = biological target: Transcription termination factor rho (Escherichia coli) (UniProt P0AG30); test: The compound was tested for the concentration to inhibit 50% of ATPase activity
Transcription termination factor rho (Escherichia coli), sequence (P0AG30 whole entry, looked up): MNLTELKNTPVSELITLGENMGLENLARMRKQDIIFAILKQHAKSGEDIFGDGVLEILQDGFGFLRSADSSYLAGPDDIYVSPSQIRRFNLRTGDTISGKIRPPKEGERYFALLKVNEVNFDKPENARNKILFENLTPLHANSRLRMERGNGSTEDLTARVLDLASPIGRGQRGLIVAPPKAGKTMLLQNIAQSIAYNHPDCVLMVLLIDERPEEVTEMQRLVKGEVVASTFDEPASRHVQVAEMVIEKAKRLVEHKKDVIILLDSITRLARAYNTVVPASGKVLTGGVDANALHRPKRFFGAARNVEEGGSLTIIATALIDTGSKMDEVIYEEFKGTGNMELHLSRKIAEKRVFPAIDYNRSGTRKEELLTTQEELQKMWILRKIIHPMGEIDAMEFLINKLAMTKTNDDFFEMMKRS

[5] = biological target: Transcription termination factor rho (Escherichia coli) (UniProt P0AG30); test: The compound was tested for the % inhibition of rho poly(C)-stimulated ATPase activity at 400 uM
[6] = tested on: Escherichia coli; test: The compound was tested for minimum inhibitory concentration (MIC) against Escherichia coli W3350 cells.; assay type: functional; in short: as §1
[7] = tested on: Escherichia coli; test: The compound was tested for the % inhibition of rho poly(C)-stimulated ATPase activity at 400 uM; assay type: functional
In short: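 Poly(C)-dependent ATPase of purified E. coli rho (AR120/p39-AS overexpression, Lowry-quantified), run at pH 7.9 with [γ-³²P]ATP. Percent inhibition is read at 400 µM alongside a concurrently run parent-antibiotic reference.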

| Compound | MIC ([3]; read-out: MIC) [µg/mL] | I50 [4] | inhibition [5] [%] | MIC [6] [µg/mL] | MIC [3] [µg/mL] | inhibition at 100 µM [1] [%] | I50 [2] [µM] | inhibition at 400 µM [7] [%] |
| --- | --- | --- | --- | --- | --- | --- | --- | --- |
| C=C1CCOC2([C@@H](O)[C@@](C)(O)CO)NC(=O)[C@@]1(N(C)OC)NC2=O | > 32 | > 400 | 7 | – | – | 0 | > 100 | – |
| C=C1CCOC2([C@@H](O)[C@@](C)(O)CO)NC(=O)[C@@]1(N(C)C)NC2=O | – | > 400 | 1 | > 32 | – | 1 | > 100 | – |
| C=C1CCOC2([C@@H](O)[C@@](C)(O)CO)NC(=O)[C@@]1(NC(C)=O)NC2=O | > 32 | > 400 | 15 | – | – | 1 | > 100 | – |
| C=C1CCOC2([C@@H](O)[C@@](C)(O)CO)NC(=O)[C@@]1(NC)NC2=O | > 32 | > 400 | 3 | – | – | 2 | > 100 | – |
| C=C1CCOC2([C@@H](O)[C@@](C)(O)CO)NC(=O)[C@@]1(NOC)NC2=O | > 32 | > 400 | 13 | – | – | 0 | > 100 | – |
| C=C1CCOC2([C@@H](O)[C@@](C)(O)CO)NC(=O)[C@@]1(N(C)O)NC2=O | > 32 | > 400 | 16 | – | – | 0 | > 100 | – |

Continued, in another order:

| MIC ([3]; read-out: MIC) [µg/mL] | I50 [4] | inhibition [5] [%] | MIC [6] [µg/mL] | MIC [3] [µg/mL] | Compound | inhibition at 100 µM [1] [%] | I50 [2] [µM] | inhibition at 400 µM [7] [%] |
| --- | --- | --- | --- | --- | --- | --- | --- | --- |
| > 32 | > 400 | 28 | – | – | C=C1CCOC2([C@@H](O)[C@@](C)(O)CO)NC(=O)[C@@]1(S)NC2=O | 8 | > 100 | – |
| > 32 | > 400 | 45 | – | – | C=C1CCOC2([C@@H](O)[C@@](C)(O)CO)NC(=O)[C@@]1(NO)NC2=O | 22 | > 100 | – |
| – | – | – | – | 250 (≈ 827 µM) | C=C1CCOC2([C@@H](O)[C@@](C)(O)CO)NC(=O)[C@@]1(O)NC2=O | 100 | 5 | – |
| – | > 400 | – | > 32 | – | C=C1CCOC2([C@@H](O)[C@@](C)(O)CO)NC(=O)[C@@]1(N)NC2=O | 5 | > 100 | 17 |
